ATG4B inhibitor: ATG4B protease inhibitors, primary screen, biochemical, fluorescence, uHTS. ATG4B cleavage of LC3-PLA2, NBD-HPC fluorescence, 1 h. inhibition, % at 8.33 µM. 340,000 tested, 0.51% active. Cysteine protease ATG4B (Homo sapiens), Q9Y4P1; in the data active = inhibition above about 40%
HDAC3 inhib: HDAC3 deacetylase inhibitors, primary screen, biochemical, fluorescence, cell-free homogeneous | Histone deacetylase 3 (Homo sapiens), O15379 | recombinant HDAC3, fluorogenic peptide/trypsin coupled | inhibition, % at 8.3 µM | 320,000 tested, 0.15% active | AID 2718, 2010; in the data active = inhibition above about 26%, passing the limit was not always enough; inconclusive = no clear call, values can overlap the other calls
AI-2 QS mod: Vibrio harveyi AI-2 quorum sensing modulators, primary screen, JMH597 strain, luminescence/OD600 ratio; activity change, % at 7.5 µM; AID 2094, 2009; Vibrio harveyi JMH597 AI-2 luminescence/OD600 ratio, 9 h; hits give low values; strain lacks LuxN and CqsS sensors; 0 = neutral-control median; 300,000 tested, 0.4% active; in the data active = activity change below about -75%, passing the limit was not always enough; inconclusive = no clear call, values can overlap the other calls;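 also: luminescence divided by OD600 gain over 9 h not by final OD600 alone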
LANA-H2A inh: blockers of LANA interaction with H2A/H2B – biochemical, FP readout, HTS, primary screen; Protein LANA1 (Human herpesvirus 8 type P (isolate GK18)), Q9QR71; cell-free LANA-H2A/H2B peptide, fluorescence polarization; inhibition, % (no concentration beside the values); 320,000 tested, 0.6% active; in the data active = inhibition mostly above about 10%, no sharp cut-off; inactive = mostly below about 6.7%
Target sequence (Q9QR71 whole entry, looked up): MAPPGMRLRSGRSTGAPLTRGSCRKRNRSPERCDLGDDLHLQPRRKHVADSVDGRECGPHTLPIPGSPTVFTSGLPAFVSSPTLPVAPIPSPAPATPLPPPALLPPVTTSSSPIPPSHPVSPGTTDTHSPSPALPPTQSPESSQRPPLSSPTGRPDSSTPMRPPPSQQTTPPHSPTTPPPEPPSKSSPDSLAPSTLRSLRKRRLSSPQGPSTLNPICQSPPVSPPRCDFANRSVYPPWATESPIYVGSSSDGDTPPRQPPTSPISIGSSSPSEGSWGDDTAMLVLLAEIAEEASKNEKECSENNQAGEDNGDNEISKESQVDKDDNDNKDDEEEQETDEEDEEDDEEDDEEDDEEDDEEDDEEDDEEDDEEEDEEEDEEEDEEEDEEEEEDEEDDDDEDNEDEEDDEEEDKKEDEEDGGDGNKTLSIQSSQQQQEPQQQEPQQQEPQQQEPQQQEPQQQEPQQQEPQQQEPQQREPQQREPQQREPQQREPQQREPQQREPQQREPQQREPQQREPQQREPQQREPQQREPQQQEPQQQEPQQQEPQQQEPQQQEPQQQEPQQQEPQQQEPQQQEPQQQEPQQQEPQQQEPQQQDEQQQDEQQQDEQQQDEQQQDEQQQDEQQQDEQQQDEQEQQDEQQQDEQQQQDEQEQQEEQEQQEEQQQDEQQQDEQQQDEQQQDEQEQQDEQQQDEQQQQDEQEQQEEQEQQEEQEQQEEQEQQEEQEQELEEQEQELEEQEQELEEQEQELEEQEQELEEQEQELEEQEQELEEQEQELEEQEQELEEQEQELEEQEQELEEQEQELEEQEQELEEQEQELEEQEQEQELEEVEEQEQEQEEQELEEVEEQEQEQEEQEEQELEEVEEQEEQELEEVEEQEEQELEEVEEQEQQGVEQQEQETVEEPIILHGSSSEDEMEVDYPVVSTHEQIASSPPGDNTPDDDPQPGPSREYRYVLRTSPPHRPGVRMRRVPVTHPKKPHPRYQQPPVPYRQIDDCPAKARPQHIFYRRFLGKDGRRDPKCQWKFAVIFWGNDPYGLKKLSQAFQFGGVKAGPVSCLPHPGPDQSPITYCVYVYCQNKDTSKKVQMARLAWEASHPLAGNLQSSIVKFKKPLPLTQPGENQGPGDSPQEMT
Bfl-1 A1 inh: caspase 3/7 activation in MEF A1-2A-BIM cells, primary screen, A1 inhibitor project, cell-based, luminescence, HTS | Caspase-Glo 3/7 luminescence, 3 h; percent of clofoctol response, vehicle zero | caspase activation, % (no concentration beside the values) | 330,000 tested, 0.066% active | AID 2462, 2010;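 active = over half of replicate activation scores above 10%, or exactly half above 10 with the replicate mean above 10; inconclusive = replicate mean below 10 yet half the replicates above 10; inactive = over half of replicates below 10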
HKDC1 inhibitor: HKDC1 hexokinase inhibitors, primary screen, biochemical, fluorescence, uHTS. recombinant HKDC1, G6PDH/diaphorase resazurin coupled fluorescence. inhibition, % at 20 µM. 340,000 tested, 0.16% active. AID 493160, 2011;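 active = inhibition above about 35% when tested at 20 µM, limit read from the data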;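 also: plate controls were DMSO wells with enzyme for no effect and DMSO wells lacking enzyme for full effect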
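Test system: recombinant HKDC1 (HK5) hexokinase enzyme, produced in-house; Amount: enzyme 5 µg/mL final; Buffer or medium: Tris pH 8.0 buffer with MgCl2, Tween-20, BSA, BME; Reagent: glucose and ATP substrates; Doses: 20 µM test compound, 1% DMSO; Incubation: 90 min reaction incubation at room temperature, dark; Detection: resorufin fluorescence at 613 nm.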
Active calls of the source: *; ? = inconclusive; nt = no result shown; + = active, no number; ! = repeats disagree. The list is not random: actives were taken first. Their share in the collection is about 1.8%.

SMILES	ATG4B inhibitor	HDAC3 inhib	AI-2 QS mod	LANA-H2A inh	Bfl-1 A1 inh	HKDC1 inhibitor
CC1CC(C)CN(C(=O)C2CCCN(c3ncnc4c3nc3n4CCCCC3)C2)C1 (stereo not given)	-3.4	-0.4	-76.2*	-1.6	0.3	-1.1
COc1cccc2sc(Nc3nnc(-c4cccs4)o3)nc12	5.9	-11.2	-165.2*	-1.7	-6.1	-4.5
Cc1cc(Cl)ccc1OCCCC(N)=O	-1.1	13.9	5.8	-5.6	0.3	3.0
O=C(O)c1cccnc1Sc1ccccc1	-4.2	-3.5	-16.3	2.4	-0.5	-10.8
COc1ccccc1NS(=O)(=O)c1cc(N=N/C(C(=O)Nc2ccc(Cl)cc2)=C(/C)O)ccc1C	3.1	-1.9	nt	-2.5	-1.1	-5.2
COc1ccc(/C=C/C(=O)NC(=S)Nc2ccccn2)cc1	-2.1	0.1	-11.6	2.7	-0.5	1.2
CC1CC(C)CN(C(=O)c2ccc(C#N)cc2)C1 (stereo not given)	-5.0	-0.1	20.7	-2.7	-1.3	-5.7
O=S(=O)(Nc1ccc(N2CCCCC2)cc1)c1cccs1	-6.4	-4.1	50.7	-10.7	-0.2	-5.3
Cc1ccc(C(=O)c2ccc([N+](=O)[O-])cc2)cc1	-10.4	nt	13.0	-9.4	-0.7	-10.8
[O-][n+]1cccc2c(Br)cc(Br)c(O)c21	-9.1	6.7	-197.3*	-2.0	-1.1	5.7
Cc1ccc(O)c(-c2cc(C(=O)Nc3ccc(S(=O)(=O)Nc4nccc(C)n4)cc3)[nH]n2)c1	1.7	1.1	13.5	78.0*	0.0	0.3
COc1ccc(N=Cc2nc(-c3ccccc3)oc2OC(C)=O)cc1	21.0	37.7*	14.3	0.3	0.5	5.7
CC12CCC(C(N)C1=O)C2(C)C (stereo not given)	-1.7	nt	nt	nt	nt	-4.4
COc1ccccc1NC(=O)C(=O)N/N=C(\C)CC(=O)Nc1ccccn1	7.7	-3.7	26.3	24.2*	-0.4	-5.1
C[C@H](CO)N1C[C@H](C)[C@@H](CN(C)C)Oc2c(NC(=O)CCCCCC(=O)Nc3ccccc3N)cccc2C1=O	1.0	67.2*	nt	1.3	-0.3	-1.9
CC(C)(C)c1cc(OC(=O)c2ccncc2)ccc1O	-6.3	6.9	nt	-2.2	0.9	15.5
Cc1ccc(S(=O)(=O)N2[C@@H](c3ccc(F)cc3)C(C(=O)O)=CC[C@H]2c2ccc3c(c2)OCO3)cc1	-8.6	-1.8	nt	4.1	-1.5	7.0
O=C(CCc1ccccc1)Nc1ccccc1C(F)(F)F	1.1	2.2	14.5	31.7*	-1.4	-4.2
COc1ccc2c(-c3cc4ccc(OCc5ccc(F)cc5)cc4oc3=O)cc(=O)oc2c1	-7.2	-1.3	24.9	3.8	9.6*	-10.2
COc1ccc(N2CCN(C(=O)c3ccc4ccccc4n3)CC2)cc1	2.1	2.4	2.7	16.1*	0.4	-12.0
Cc1ccc(-n2nc3c(N4CCC(C(=O)NCc5ccccc5C)CC4)nnc(C)c3c2C)cc1	54.1*	0.8	14.5	13.4	0.4	5.7
C/C(=N\NC(=O)CCC(=O)NCc1ccccc1)c1ccc([N+](=O)[O-])cc1	0.0	nt	nt	nt	nt	0.7
CC(C)N(C)CCOC(=O)/C=C/c1ccccc1	3.4	9.3	15.2	+	0.8	-1.3
COc1ccc(NC(=O)NS(=O)(=O)c2ccc(C)cc2)cn1	7.4	0.7	0.9	67.9*	0.3	4.2
Oc1c(Br)cc(Br)c2cccnc12	8.7	nt	nt	nt	nt	-5.9
SMILES	ATG4B inhibitor	HDAC3 inhib	AI-2 QS mod	LANA-H2A inh	Bfl-1 A1 inh	HKDC1 inhibitor
NC(=O)C1CCN(c2nc(-c3ccc(Br)cc3)cs2)CC1	36.0	nt	8.3	nt	-0.1	11.2
CC1CCC2(CC1)NC(=O)N(CC(=O)Nc1ccc(F)cc1)C2=O (stereo not given)	-3.5	-2.5	nt	37.8*	0.1	2.1
CCOc1ccc2nc(NCCNC(=O)Nc3cccc(C)c3)c(C#N)cc2c1	-2.5	-7.5	3.7	5.0	7.5*	12.8
CCOc1cccc(C(=O)Nc2ccc(NC(=O)c3cc4ccccc4o3)c(OC)c2)c1	-1.6	1.7	2.6	-2.0	-0.6	-1.3
Cc1sc(N)nc1-c1ccc2c(c1)OCCO2	3.1	4.4	-2.0	-1.6	-0.3	-6.1
COc1ccc(NC(=S)NNC(=S)Nc2cccc(C(F)(F)F)c2)cc1	-5.8	27.9*	9.5	-1.1	0.0	-9.4
CC12CCC(=O)N1C(C(=O)NNC(=O)c1ccc(F)cc1)CS2 (stereo not given)	-3.8	8.2	-0.2	2.8	1.1	-3.5
O=c1[nH][nH]c(C(F)(F)F)c1/C=N/N1CCOCC1	1.6	-5.7	16.6	-2.0	0.5	-4.3
CC[C@@H]1C=C(C(=O)O)[C@H](c2ccc(Cl)cc2)N1S(=O)(=O)c1ccc(C)cc1	-0.1	nt	nt	nt	nt	2.0
CCN1CCCC1CNC(=O)C1CCN(C(=O)c2cc3sccc3n2Cc2ccc(F)cc2)CC1 (stereo not given)	-1.8	6.8	11.5	-2.2	-0.1	-6.1
C[C@H](CO)N1C[C@H](C)[C@@H](CN(C)Cc2ccncc2)Oc2c(NC(=O)CCCCCC(=O)Nc3ccccc3N)cccc2C1=O	-9.5	57.0*	nt	-5.8	0.0	8.3
Cc1cc(C)nc(SCC(=O)Nc2ccc(N3CCOCC3)c(Cl)c2)n1	-9.0	2.1	nt	-4.1	-0.2	-4.8
Clc1ccc(-c2ccnc(-n3cccc3)n2)s1	-4.7	18.9	-2.8	29.6*	-0.6	4.2
Cc1ccc(CN2CCN(C(=O)c3ccncc3)CC2)cc1	10.8	1.1	9.8	-2.5	0.3	-10.7
Cc1nc2ccccc2n2c(O)c(CC(=O)O)cc12	4.3	4.1	16.9	26.7*	0.0	0.1
O=C(Cc1ccc2ccccc2c1)Nc1ccccc1Br	-6.0	0.0	11.9	39.0*	0.8	-2.1
O=C1/C(=C2\C(=O)N(Cc3ccc(F)cc3)c3ccccc32)SC(=S)N1CCS(=O)(=O)O	-3.9	nt	23.0	-6.8	0.5	25.7
Cc1ccc(C2=NN(CC(=O)NCCN(C)C)C(=O)CC2)cc1	6.4	3.4	13.3	1.2	0.8	-6.4
Cc1ccc2[nH]c3c(c2c1)CCCC3C(N)=O (stereo not given)	5.1	-0.1	17.9	-6.5	0.1	11.3
CCc1ccc(C(=O)NNC(=O)c2c(CC)noc2C)cc1	3.2	-2.2	636.9	0.4	0.1	-3.9

Screening results deposited in PubChem BioAssay by several laboratories.
